According to ChEMBL document CHEMBL1157960, “10-Phenyl-[12]-cytochalasins Z7, Z8, and Z9 from the marine-derived fungus Spicaria elegans” (J Nat Prod, 2006):

Experiments:
[1] = tested on: P388; test: Cytotoxicity against mouse P388 cells after 72 hrs by MTT method; assay type: functional, cell-based; details: P388, 72 h
How it was run: (§1)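 Cells kept in RPMI-1640 with 10% FBS at 37 °C under 5% CO2/95% air. Seeded at 5 × 10^4 cells/mL and held 24 h before compound was added in DMSO at various concentrations. Incubation then ran 72 h. MTT (5 mg/mL stock) was added for 4 h, formazan was dissolved in DMSO, and absorbance was read at 540 nm. Result reported as IC50.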

[2] = tested on: A549; test: Cytotoxicity against human A549 cells after 72 hrs by MTT method; assay type: functional, cell-based; details: A549, 72 h; how it was run: as §1

Compound | IC50 [1] [µM] | IC50 [2] [µM]
C=C1[C@@H](C)[C@H]2[C@H](Cc3ccccc3)NC(=O)[C@]23OC(=O)/C=C/[C@H](C)[C@H](O)[C@@H](C)C/C=C/[C@H]3[C@@H]1O | 75 | 8.8
CC1=C(C)[C@H]2[C@H](Cc3ccccc3)NC(=O)[C@]23OC(=O)/C=C/[C@H](C)[C@H](O)[C@@H](C)C/C=C/[C@H]3[C@@H]1O | 56 | 21
C[C@H]1C/C=C/[C@H]2[C@@H]3O[C@]3(C)[C@@H](C)[C@H]3[C@H](Cc4ccccc4)NC(=O)[C@]32OC(=O)O/C=C/[C@@](C)(O)C1=O [CYTOCHALASIN E] | 0.093 | 0.0062
CC1=C(C)[C@H]2[C@H](Cc3ccccc3)NC(=O)[C@]23OC(=O)O/C=C/[C@@](C)(O)C(=O)[C@@H](C)C/C=C/[C@H]3[C@@H]1O [CYTOCHALASIN K] | 89 | 8.4
CC1=C(C)[C@H]2[C@H](Cc3ccccc3)NC(=O)[C@]23OC(=O)/C=C/[C@@](C)(O)C[C@@H](C)C/C=C/[C@H]3[C@@H]1O [CYTOCHALASIN Z9] | 99 | 8.7
